# Measurements taken from ChEMBL document CHEMBL1250469, “Design, synthesis, and biological evaluation of ketoprofen analogs as potent cyclooxygenase-2 inhibitors” (Bioorg Med Chem, 2010).
# Species on record: Ovis aries
# Experiment: Selectivity index, ratio of IC50 for sheep COX1 to IC50 for COX2
# In short: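 Ratio of IC50 for COX-1 to IC50 for COX-2. Both come from the ovine chemiluminescent COX assay, with arachidonic acid as substrate and a naphthalene hydrazide luminescence read-out. Each IC50 is the mean of two determinations.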
row,SMILES,Ratio IC50
1,CC(=O)Nc1ccc(-c2cc(C(=O)O)c3cc(C(=O)c4ccccc4)ccc3n2)cc1,256
2,CS(=O)(=O)c1ccc(-c2cc(C(=O)O)c3cc(C(=O)c4ccccc4)ccc3n2)cc1,317

# Second part, the compound after the results:
row,Ratio IC50,SMILES
1,1150,[N-]=[N+]=Nc1ccc(-c2cc(C(=O)O)c3cccc(C(=O)c4ccccc4)c3n2)cc1
2,231,CS(=O)(=O)c1ccc(-c2cc(C(=O)O)c3cccc(C(=O)c4ccccc4)c3n2)cc1
3,> 1300,[N-]=[N+]=Nc1ccc(-c2cc(C(=O)O)c3cc(C(=O)c4ccccc4)ccc3n2)cc1
4,115,CC(=O)Nc1ccc(-c2cc(C(=O)O)c3cccc(C(=O)c4ccccc4)c3n2)cc1
